# According to ChEMBL document CHEMBL1134174, “Anti-Helicobacter pylori agents endowed with H2-antagonist properties” (2001):
# Assays:
# Assay type in all cases: functional
# Helicobacter pylori [1] = experiment: Inhibitory activity was determined against 102R strain of Helicobacter pylori
# Helicobacter pylori [2] = experiment: Minimal concentration needed to inhibit 50% of Helicobacter pylori strain
# How it was run: (§1)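 Agar dilution MICs on 20 clinical H. pylori strains, two metronidazole resistant, in Columbia agar with horse serum and yeast extract. DMSO solutions diluted twofold serially in agar. Inocula at 0.5 McFarland in Wilkins Chalgren broth, incubated 37 C for 72 h, 10% CO2, microaerobic. MIC50/MIC90 taken as the lowest concentration inhibiting 50% or 90% of strains.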
# Helicobacter pylori [3] = experiment: Minimal concentration needed to inhibit 90% of Helicobacter pylori strain; how it was run: as §1
# Helicobacter pylori [4] = experiment: Minimal concentration needed to inhibitH. pylori strain
# Helicobacter pylori [5] = experiment: Inhibitory activity was determined against NCTC-11637 strain of Helicobacter pylori
# Helicobacter pylori [6] = experiment: Minimal concentration needed to inhibit Helicobacter pylori strain
SMILES,MIC (Helicobacter pylori [1]) [µg/mL],MIC50 (Helicobacter pylori [2]) [µg/mL],MIC90 (Helicobacter pylori [3]) [µg/mL],MIC (Helicobacter pylori [4]) [µg/mL],MIC (Helicobacter pylori [5]) [µg/mL],MIC (Helicobacter pylori [6]) [µg/mL]
Cc1ncc([N+](=O)[O-])n1CCO [METRONIDAZOLE],8,0.25,8,0.031,16,–
N#C/N=[N+](\[O-])c1ccc(C(=O)O)cc1,0.031,0.016,0.031,< 0.0039,0.0078,–
N#C/N=[N+](\[O-])c1ccc(C(=O)NCC/N=C(\NC#N)NCCCOc2cccc(CN3CCCCC3)c2)cc1,8,8,16,–,16,0.25

# Results, then the compound that gave them:
MIC (Helicobacter pylori [1]) [µg/mL],MIC50 (Helicobacter pylori [2]) [µg/mL],MIC90 (Helicobacter pylori [3]) [µg/mL],MIC (Helicobacter pylori [4]) [µg/mL],MIC (Helicobacter pylori [5]) [µg/mL],MIC (Helicobacter pylori [6]) [µg/mL],SMILES
2,1,2,0.25,1,–,N#C/N=[N+](\[O-])c1ccc(C(=O)NCCCCCC/N=C(\NC#N)NCCCOc2cccc(CN3CCCCC3)c2)cc1
8,2,4,0.25,4,–,N#C/N=[N+](\[O-])c1ccc(C(=O)NCCCC/N=C(\NC#N)NCCCOc2cccc(CN3CCCCC3)c2)cc1
